For experiment [1], the system named is Plasmodium falciparum. The experiment in a line: In vitro inhibition of chloroquine-sensitive Plasmodium falciparum HB3. It counts as functional, organism-based. The essentials:
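HB3 parasites kept in human erythrocytes (2–5%) in RPMI 1640 with 25 mM HEPES, 32 mM NaHCO3, 10% human serum, gassed 3% O2/4% CO2/93% N2. 48 h assay: initial parasitemia 1%, 5% hematocrit, ethanol-dissolved drug (final <1% ethanol); [3H]-hypoxanthine (0.5 μCi) added at 24 h, counted after further 24 h. Triplicate; IC50 by probit interpolation of log dose–response.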

Experiment [2] in a line: Cellular accumulation ratio (CAR) for chloroquine sensitive HB3 strain of Plasmodium falciparum. The experiment is classed as functional. The essentials:
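IC50 for HB3 measured at a range of inoculum sizes in the [3H]-hypoxanthine 48 h assay. It is extrapolated to zero inoculum to give the absolute IC50. CAR is calculated as (measured IC50 − absolute IC50)/(absolute IC50 × fractional volume of parasitized RBC).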

Experiment [3] relates to Plasmodium falciparum. The experiment in a line: In vitro inhibition of chloroquine-resistant Plasmodium falciparum K1. The experiment is classed as functional, organism-based. The essentials:
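P. falciparum K1 (uncloned, Thailand) kept in human erythrocytes in RPMI 1640 with 25 mM HEPES, 32 mM NaHCO3, 10% human serum, under 3% O2/4% CO2/93% N2. Stocks in ethanol, final <1% ethanol. 48 h test at 1% initial parasitemia, 5% hematocrit, 37 °C; [3H]-hypoxanthine added at 24 h, incorporation counted at 48 h. IC50 by probit interpolation of log dose–response; triplicate.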

Usually IC50 stands for the concentration that gives 50% inhibition. Higher therefore signals weaker potency in that assay. In the experiment with Plasmodium falciparum [1], `CCN(CC)Cc1cc(Nc2ccnc3cc(Cl)ccc23)cc(F)c1O` returned an IC50 of 55.2 nM. The CAR in experiment [2] was 1510.
In the case of `CCN(CC)CCCC(C)Nc1ccnc2cc(Cl)ccc12` (configuration not stated), the CAR in experiment [2] came to 1860.
On to `CCN(CC)Cc1cc(Nc2ccnc3cc(Cl)ccc23)ccc1O`, for which the values for the IC50 with Plasmodium falciparum [3] (Plasmodium falciparum) and with Plasmodium falciparum [1] were 27.2 nM and 3.7 nM, respectively. For the same compound, in experiment [2], the CAR came out at 12600.
On to `CCNCCCC(C)Nc1ccnc2cc(Cl)ccc12` (configuration not stated) [DESETHYLCHLOROQUINE], for which, in the experiment on Plasmodium falciparum [1], the IC50 came to 17 nM. Besides, the CAR in experiment [2] came to 682.
The corresponding values for `CC(C)(C)NCc1cc(Nc2ccnc3cc(Cl)ccc23)cc(-c2ccc(Cl)cc2)c1F` [FLOUROTEBUQUINE] are 61.6 nM and 1080.
Take `CCN(CC)Cc1cccc(Nc2ccnc3cc(Cl)ccc23)c1`: 16.2 nM corresponded to half-maximal inhibition in the experiment on Plasmodium falciparum [1] (IC50). The CAR in experiment [2] amounted to 3090.
As to `CC(C)(C)NCc1cc(Nc2ccnc3cc(Cl)ccc23)ccc1O` [N-TERT-BUTYL-AMODIAQUINE], in the experiment on Plasmodium falciparum [1], the IC50 was 3.7 nM. For the same compound, the CAR in experiment [2] was determined as 21100.
In the experiment on Plasmodium falciparum [3], `CC(C)(C)NCc1cc(Nc2ccnc3cc(Cl)ccc23)cc(-c2ccc(Cl)cc2)c1O` [TEBUQUINE] had an IC50 of 42.1 nM. Also, the CAR in experiment [2] came to 70200.
`CCN(CC)Cc1cc(Nc2ccnc3cc(Cl)ccc23)cc(-c2ccc(Cl)cc2)c1F`: the IC50 with Plasmodium falciparum [3] (Plasmodium falciparum) stood at 101 nM; in the experiment with Plasmodium falciparum [1], 104 nM.
For the compound `CCN(CC)Cc1cc(Nc2ccnc3cc(Cl)ccc23)ccc1F`, in the experiment with Plasmodium falciparum [1], the IC50 came to 31.9 nM. For the same compound, the CAR in experiment [2] was 1710.
In the experiment on Plasmodium falciparum [1], `CCNCc1cc(Nc2ccnc3cc(Cl)ccc23)ccc1O` [DESETHYL AMODIAQUINE] registered an IC50 of 4.5 nM. Further, the CAR in experiment [2] was 6410.
For the compound `CCN(CC)Cc1c(O)cc(F)c(Nc2ccnc3cc(Cl)ccc23)c1F`, in the experiment on Plasmodium falciparum [1], 47.3 nM corresponded to half-maximal inhibition (IC50). The CAR in experiment [2] stood at 922.
Regarding `CC(C)(C)NCc1cc(Nc2ccnc3cc(Cl)ccc23)cc(-c2ccc(Cl)cc2)c1`, the IC50 in the experiment on Plasmodium falciparum [3] (Plasmodium falciparum) worked out at 74.2 nM; in the experiment with Plasmodium falciparum [1] it was 56.6 nM. Moreover, the CAR in experiment [2] was 1200.

For the origin of these results see ChEMBL document CHEMBL1129934, “Synthesis, antimalarial activity, and molecular modeling of tebuquine analogues” (J Med Chem, 1997).
